What was measured:
Type in all cases: functional
Details in all cases: read-out: GI
[1] = system: NCI/ADR-RES; experiment: Antitumor activity against human NCI-ADR-RES cells assessed as growth inhibition at 10 uM relative to control
Summary of the method: (§1)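 After drug addition, plates were incubated 48 h at 37 °C under 5% CO2. Adherent cells were fixed with cold TCA (10% final, 60 min, 4 °C) and suspension cells with 16% final TCA. Staining used 0.4% SRB in 1% acetic acid, solubilized in 10 mM trizma, read at A515. Percent growth was calculated from time-zero, control and treated absorbances.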

[2] = system: HOP-92; experiment: Antitumor activity against human HOP-92 cells assessed as growth inhibition at 10 uM relative to control; summary of the method: as §1
[3] = system: DU-145; experiment: Antitumor activity against human DU-145 cells assessed as growth inhibition at 10 uM relative to control; summary of the method: as §1
[4] = system: SF-268; experiment: Antitumor activity against human SF-268 cells assessed as growth inhibition at 10 uM relative to control; summary of the method: as §1
[5] = system: ACHN; experiment: Antitumor activity against human ACHN cells assessed as growth inhibition at 10 uM relative to control; summary of the method: as §1
[6] = system: UACC-62; experiment: Antitumor activity against human UACC-62 cells assessed as growth inhibition at 10 uM relative to control
Summary of the method: (§2)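 Drug exposure 48 h at 37 °C, 5% CO2. Adherent cells fixed with cold TCA (10% final), suspension cells with TCA (16% final). Stained with 0.4% SRB in 1% acetic acid, dissolved in 10 mM Tris, A515. Growth relative to time-zero and untreated control.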

[7] = system: SF-295; experiment: Antitumor activity against human SF-295 cells assessed as growth inhibition at 10 uM relative to control; summary of the method: as §1
[8] = system: SK-OV-3; experiment: Antitumor activity against human SK-OV-3 cells assessed as growth inhibition at 10 uM relative to control; summary of the method: as §2
[9] = system: UACC-257; experiment: Antitumor activity against human UACC-257 cells assessed as growth inhibition at 10 uM relative to control; summary of the method: as §2
[10] = system: A498; experiment: Antitumor activity against human A498 cells assessed as growth inhibition at 10 uM relative to control; summary of the method: as §1
[11] = system: TK-10; experiment: Antitumor activity against human TK-10 cells assessed as growth inhibition at 10 uM relative to control; summary of the method: as §2
[12] = system: PC-3; experiment: Antitumor activity against human PC-3 cells assessed as growth inhibition at 10 uM relative to control; summary of the method: as §1
[13] = system: OVCAR-4; experiment: Antitumor activity against human OVCAR-4 cells assessed as growth inhibition at 10 uM relative to control; summary of the method: as §1
[14] = system: M14; experiment: Antitumor activity against human M14 cells assessed as growth inhibition at 10 uM relative to control; summary of the method: as §1

Row | SMILES | inhibition of growth at 10 µM [1] [%] | inhibition of growth at 10 µM [2] [%] | inhibition of growth at 10 µM [3] [%] | inhibition of growth at 10 µM [4] [%] | inhibition of growth at 10 µM [5] [%] | inhibition of growth at 10 µM [6] [%] | inhibition of growth at 10 µM [7] [%] | inhibition of growth at 10 µM [8] [%] | inhibition of growth at 10 µM [9] [%] | inhibition of growth at 10 µM [10] [%] | inhibition of growth at 10 µM [11] [%] | inhibition of growth at 10 µM [12] [%] | inhibition of growth at 10 µM [13] [%] | inhibition of growth at 10 µM [14] [%]
1 | N#Cc1c(-c2ccc(Cl)cc2)nc(N/N=C/c2cccc([N+](=O)[O-])c2)nc1N1CCOCC1 | 17.5 | 28.7 | 13.1 | 12.3 | 21.3 | 27.6 | < 1 | 11.1 | < 1 | 47.5 | 25.6 | 35.8 | 22.3 | 16.4
2 | N#Cc1c(-c2ccc(Cl)cc2)nc(N/N=C/c2cccc(F)c2)nc1N1CCOCC1 | < 1 | < 1 | < 1 | < 1 | 10.2 | < 1 | < 1 | < 1 | < 1 | 17 | < 1 | 14.9 | < 1 | < 1
3 | N#Cc1c(-c2ccc(Cl)cc2)nc(N/N=C2/C(=O)Nc3ccc(Br)cc32)nc1N1CCOCC1 | < 1 | < 1 | < 1 | < 1 | < 1 | < 1 | < 1 | < 1 | < 1 | 26.3 | < 1 | < 1 | < 1 | < 1
4 | N#Cc1c(-c2ccc(Cl)cc2)nc(N2NC(=O)CC2=N)nc1N1CCOCC1 | < 1 | 12.6 | < 1 | < 1 | < 1 | 86.2 | < 1 | < 1 | < 1 | 34.3 | < 1 | < 1 | < 1 | < 1
5 | N#Cc1c(-c2ccc(Cl)cc2)[nH]c(=S)[nH]c1=O | < 1 | < 1 | < 1 | < 1 | < 1 | < 1 | < 1 | < 1 | < 1 | < 1 | < 1 | < 1 | < 1 | < 1
6 | N#Cc1c(-c2ccc(Cl)cc2)nc(N/N=C2/C(=O)Nc3ccc(Cl)cc32)nc1N1CCOCC1 | 11.7 | 10.5 | < 1 | < 1 | < 1 | < 1 | < 1 | < 1 | < 1 | 26.9 | < 1 | < 1 | < 1 | < 1
7 | N#Cc1c(-c2ccc(Cl)cc2)nc(N/N=C/c2cccc(Br)c2)nc1N1CCOCC1 | < 1 | 28.8 | 40.4 | 10.8 | 28.5 | < 1 | < 1 | < 1 | 13.5 | < 1 | < 1 | 38.8 | 12.6 | 37.6

Source: ChEMBL document CHEMBL5376013, “Design, synthesis and biological evaluation of novel morpholinopyrimidine-5-carbonitrile derivatives as dual PI3K/mTOR inhibitors” (RSC Med Chem, 2024)
